ChEMBL document CHEMBL4680377, “Discovery of a Novel Series of Pyridone-Based EP3 Antagonists for the Treatment of Type 2 Diabetes” (ACS Med Chem Lett, 2021)
≈ marks a conversion by molar mass, not a printed value.

How the values were obtained:
[1] = Kinetic solubility of compound in PBS buffer; assay type: physicochemical; details: read-out: Kinetic_solubility
[2] = biological target: T1, Prostaglandin E2 receptor EP3 subtype (Homo sapiens, UniProt P43115); assay: Antagonist activity at human EP3 expressed in CHO cells assessed as suppression of sulprostone-induced inhibition of forskolin induced cAMP production measured after 30 mins by HTR-FRET assay; assay type: functional, cell-based
T1 sequence (P43115 whole entry): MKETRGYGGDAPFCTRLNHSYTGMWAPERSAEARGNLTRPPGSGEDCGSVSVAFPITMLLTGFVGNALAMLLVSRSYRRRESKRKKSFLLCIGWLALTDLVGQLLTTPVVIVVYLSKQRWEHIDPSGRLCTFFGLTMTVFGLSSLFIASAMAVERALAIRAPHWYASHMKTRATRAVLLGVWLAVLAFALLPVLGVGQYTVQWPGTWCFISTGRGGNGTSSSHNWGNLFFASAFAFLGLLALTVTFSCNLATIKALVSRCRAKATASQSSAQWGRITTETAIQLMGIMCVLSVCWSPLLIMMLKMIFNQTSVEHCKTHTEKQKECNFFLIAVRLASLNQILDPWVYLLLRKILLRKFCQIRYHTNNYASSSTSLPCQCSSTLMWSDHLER

[3] = Kinetic solubility of compound at pH 2; assay type: physicochemical; details: buffer, read-out: Kinetic_solubility
[4] = Metabolic stability in rat liver microsomes assessed as intrinsic clearance half life; assay type: ADME, Microsome
[5] = Apparent permeability across apical to basolateral side in dog MDCK cells; assay type: ADME, cell-based, Canis lupus familiaris
[6] = Metabolic stability in human liver microsomes assessed as intrinsic clearance half life; assay type: ADME, Microsome
[7] = biological target: T1, Prostaglandin E2 receptor EP3 subtype; assay: Displacement of [3H]-PGE2 from human EP3 expressed in Chem-1 cell membranes incubated for 2 hrs by TopCount scintillation plate reader analysis; parameters: species or system Membrane
[8] = Cmax in Sprague-Dawley rat at 10 mg/kg, po measured up to 24 hrs by LC-MS/MS analysis; assay type: ADME, organism-based; parameters: route oral, dose 10 mg/kg, time <=24; details: in vivo
Method in brief: (§1)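 Sprague-Dawley rats, n = 3 per route, sampled over 24 h. Full PK: iv 2 mg/kg in 20% HPbCD with po 10 mg/kg given either in 0.5% HPMC or in 20% HPbCD, depending on study. Fast PK: po only, 10 mg/kg in 0.5% HPMC.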

[9] = AUClast in Sprague-Dawley rat at 10 mg/kg, po measured up to 24 hrs by LC-MS/MS analysis; assay type: ADME, organism-based; parameters: route oral, dose 10 mg/kg, time <=24; details: in vivo; method in brief: as §1
[10] = Plasma protein binding in rat; assay type: ADME, cell-free; details: read-out: PPB (converted)
[11] = Plasma protein binding in human; assay type: ADME, cell-free; details: read-out: PPB (converted)

Which solubility kinetic [1] does the source give for CC(C)[C@@H](c1ccc(-c2ccc3cccc(F)c3c2)[nH]c1=O)[C@@H]1OC(=O)NC1=O (relative stereo) here?
Its solubility kinetic is 27.4 µM (≈ 10.8 µg/mL).

And the IC50 [2]?
The IC50 was 610 nM.

And the solubility kinetic [3]?
The solubility kinetic was 6.9 µM (≈ 2.72 µg/mL).

What about the half-life [4] of the same compound?
The half-life was 1.27 h.

And the Papp A→B [5]?
Its Papp A→B is 3.15 ×10⁻⁶ cm/s.

And the half-life [6]?
The half-life was greater than 3 h.

And the Ki [7]?
The Ki was 85 nM.

With CC(C)C(/C=C1/C(=O)NC(=O)N1C)c1ccc(-c2ccc3cccc(F)c3c2)[nH]c1=O (stereo unspecified) as the compound, how does the solubility kinetic [1] read?
Its solubility kinetic is 34.8 µM (≈ 14.6 µg/mL).

What about the solubility kinetic [3] of the same compound?
The solubility kinetic was 8.3 µM (≈ 3.48 µg/mL).

What about the half-life [4] of the same compound?
The half-life was 1.08 h.

What about the Papp A→B [5] of the same compound?
Its Papp A→B is 14.1 ×10⁻⁶ cm/s.

What about the half-life [6] of the same compound?
Its half-life is greater than 3 h.

Which solubility kinetic [1] does the source give for CC(C)[C@H](C[C@H]1OC(=O)NC1=O)c1ccc(-c2ccc3cccc(F)c3c2)[nH]c1=O (relative stereo) here?
Its solubility kinetic is 35.4 µM (≈ 14.5 µg/mL).

What about the IC50 [2] of the same compound?
Its IC50 is 15 nM.

And the solubility kinetic [3]?
The solubility kinetic was 24.4 µM (≈ 9.97 µg/mL).

And the half-life [4]?
Its half-life is 0.95 h.

What about the Papp A→B [5] of the same compound?
Its Papp A→B is 10.3 ×10⁻⁶ cm/s.

And the half-life [6]?
Its half-life is 1.68 h.

What about the Ki [7] of the same compound?
Its Ki is 6 nM.

For CC(C)/C(=C1\C(=O)NC(=O)N1C)c1ccc(-c2ccc3cccc(F)c3c2)[nH]c1=O, which solubility kinetic [1] is on record?
Its solubility kinetic is 22.5 µM (≈ 9.12 µg/mL).

And the IC50 [2]?
Its IC50 is 350 nM.

What about the solubility kinetic [3] of the same compound?
Its solubility kinetic is 11.1 µM (≈ 4.5 µg/mL).

And the half-life [4]?
The half-life was greater than 3 h.

And the Papp A→B [5]?
The Papp A→B was 6.85 ×10⁻⁶ cm/s.

And the half-life [6]?
Its half-life is greater than 3 h.

What about the Ki [7] of the same compound?
Its Ki is 85 nM.

For CCn1cc2c(F)c(-c3ccc(C(/C=C4\OC(=O)NC4=O)(CC)CC)c(=O)[nH]3)ccc2n1, which IC50 [2] is on record?
Its IC50 is greater than 20000 nM.

And the Ki [7]?
Its Ki is greater than 10000 nM.

Which Cmax [8] does the source give for CCC(/C=C1\OC(=O)NC1=O)(CC)c1ccc(-c2ccc3cccc(F)c3c2)[nH]c1=O here?
Its Cmax is 58.1 µg/mL.

What about the solubility kinetic [1] of the same compound?
Its solubility kinetic is 32.6 µM (≈ 13.7 µg/mL).

And the solubility kinetic [3]?
Its solubility kinetic is 13.5 µM (≈ 5.68 µg/mL).

What about the half-life [4] of the same compound?
The half-life was greater than 3 h.

What about the half-life [6] of the same compound?
The half-life was 0.948 h.

What about the AUC(0-t) at 24 h [9] of the same compound?
Its AUC(0-t) at 24 h is 327 µg·h/mL.

Which results are given for CC(C)C(CC1NC(=O)NC1=O)c1ccc(-c2ccc3cccc(F)c3c2)[nH]c1=O (stereo unspecified)?
solubility kinetic [1]: 12.3 µM (≈ 5.01 µg/mL); solubility kinetic [3]: 13 µM (≈ 5.3 µg/mL); half-life [4]: 0.35 h; Papp A→B [5]: 17.1 ×10⁻⁶ cm/s; half-life [6]: 1.59 h

With CCn1ncc2cc(C)c(-c3ccc(C(/C=C4\OC(=O)NC4=O)(CC)CC)c(=O)[nH]3)cc21 as the compound, how does the IC50 [2] read?
The IC50 was greater than 20000 nM.

What about the Ki [7] of the same compound?
The Ki was 5700 nM.

With CCC(/C=C1\OC(=O)NC1=O)(CC)c1ccc(-c2ccc3cccc(C(C)C)c3c2)[nH]c1=O as the compound, how does the half-life [4] read?
The half-life was 1.88 h.

What about the half-life [6] of the same compound?
The half-life was 0.758 h.

What about the Ki [7] of the same compound?
The Ki was 120 nM.

With CC(C)[C@H](C[C@@H]1OC(=O)NC1=O)c1ccc(-c2ccc3cccc(F)c3c2)[nH]c1=O (relative stereo) as the compound, how does the Cmax [8] read?
Its Cmax is 44.1 µg/mL.

What about the solubility kinetic [1] of the same compound?
The solubility kinetic was 21.1 µM (≈ 8.62 µg/mL).

What about the IC50 [2] of the same compound?
Its IC50 is 27 nM.

What about the solubility kinetic [3] of the same compound?
The solubility kinetic was 25.1 µM (≈ 10.3 µg/mL).

And the half-life [4]?
Its half-life is 0.503 h.

And the Papp A→B [5]?
Its Papp A→B is 10.8 ×10⁻⁶ cm/s.

What about the half-life [6] of the same compound?
Its half-life is 2.07 h.

What about the AUC(0-t) at 24 h [9] of the same compound?
Its AUC(0-t) at 24 h is 218 µg·h/mL.

And the Ki [7]?
Its Ki is 8 nM.

And the fraction unbound [10]?
Its fraction unbound is 0.0021.

What about the fraction unbound [11] of the same compound?
Its fraction unbound is 0.0032.

With CCn1nc(C)c2ccc(-c3ccc(C(/C=C4\OC(=O)NC4=O)(CC)CC)c(=O)[nH]3)cc21 as the compound, how does the IC50 [2] read?
Its IC50 is 18000 nM.

What about the Ki [7] of the same compound?
Its Ki is 270 nM.

For CC(C)[C@@H](c1ccc(-c2ccc3cccc(F)c3c2)[nH]c1=O)[C@H]1OC(=O)NC1=O (relative stereo), which solubility kinetic [1] is on record?
The solubility kinetic was 31.6 µM (≈ 12.5 µg/mL).

What about the IC50 [2] of the same compound?
Its IC50 is 92 nM.

And the solubility kinetic [3]?
Its solubility kinetic is 5.4 µM (≈ 2.13 µg/mL).

And the half-life [4]?
The half-life was 1.93 h.

And the Papp A→B [5]?
Its Papp A→B is 9.14 ×10⁻⁶ cm/s.

And the half-life [6]?
The half-life was greater than 3 h.

And the Ki [7]?
Its Ki is 27 nM.

For CC(C)C(CC1C(=O)NC(=O)N1C)c1ccc(-c2ccc3cccc(F)c3c2)[nH]c1=O (stereo unspecified), which solubility kinetic [1] is on record?
The solubility kinetic was 33.6 µM (≈ 14.2 µg/mL).

What about the solubility kinetic [3] of the same compound?
The solubility kinetic was 26.6 µM (≈ 11.2 µg/mL).

And the half-life [4]?
The half-life was less than 0.0667 h.

What about the Papp A→B [5] of the same compound?
Its Papp A→B is 17.6 ×10⁻⁶ cm/s.

And the half-life [6]?
Its half-life is 0.153 h.

With CCn1ncc2cc(F)c(-c3ccc(C(/C=C4\OC(=O)NC4=O)(CC)CC)c(=O)[nH]3)cc21 as the compound, how does the Ki [7] read?
The Ki was 120 nM.

For O=C1NC(=O)/C(=C/C2(c3ccc(-c4ccc5cccc(F)c5c4)[nH]c3=O)CC2)O1, which solubility kinetic [1] is on record?
Its solubility kinetic is 33.4 µM (≈ 13 µg/mL).

What about the IC50 [2] of the same compound?
Its IC50 is 55 nM.

What about the solubility kinetic [3] of the same compound?
The solubility kinetic was 27.4 µM (≈ 10.7 µg/mL).

And the half-life [4]?
Its half-life is greater than 3 h.

And the half-life [6]?
Its half-life is 2.48 h.

What about the Ki [7] of the same compound?
The Ki was 28 nM.
